# Compounds with a hit are over-represented: about 2.4% of the library has one in this group of screens.
# SUMO1-SIM PPI: alters human SUMO1 binding to SIM partners | AID 602429 | hit rate 0.33% among 360,000 | P63165 | inhibition, % at 20 µM | SUMO1 binding to a labelled peptide, TR-FRET, 1 h; in the data active = inhibition above about 37%
# STEP block: inhibitors of human striatal-enriched phosphatase STEP; AID 588621; inhibition, % at 20 µM; hit rate 0.25% among 360,000; recombinant STEP, OMFP fluorogenic substrate, fluorescence;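 active = inhibition at 20 µM, scaled per plate between control wells, above about 37%, limit read from the data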;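 note: 0% = DMSO with enzyme and substrate and 100% = substrate only without enzyme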
# Target sequence (P54829 whole entry, looked up): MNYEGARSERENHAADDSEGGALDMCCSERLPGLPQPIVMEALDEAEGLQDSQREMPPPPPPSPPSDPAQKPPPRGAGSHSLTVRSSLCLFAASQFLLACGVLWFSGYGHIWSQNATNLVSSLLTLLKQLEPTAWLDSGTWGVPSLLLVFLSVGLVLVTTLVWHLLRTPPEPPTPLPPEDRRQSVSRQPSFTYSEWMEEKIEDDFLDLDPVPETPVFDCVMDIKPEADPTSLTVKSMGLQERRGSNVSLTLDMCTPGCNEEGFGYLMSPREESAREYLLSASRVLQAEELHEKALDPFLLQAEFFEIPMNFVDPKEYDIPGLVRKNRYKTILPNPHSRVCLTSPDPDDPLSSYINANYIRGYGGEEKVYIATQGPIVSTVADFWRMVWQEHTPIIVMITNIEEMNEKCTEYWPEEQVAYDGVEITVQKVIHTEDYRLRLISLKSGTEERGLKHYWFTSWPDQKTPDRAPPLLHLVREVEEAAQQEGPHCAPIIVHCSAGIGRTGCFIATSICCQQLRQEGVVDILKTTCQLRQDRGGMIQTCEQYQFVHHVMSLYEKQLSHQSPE
#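 System: isolated STEP enzyme; schedule: 20 min enzyme reaction at room temperature, protected from light; medium: Bis-Tris buffer pH 6.0, 2.5 mM DTT, 0.005% Tween 20; signal: fluorescence, 480/540 nm; dosing: single compound dose of 20 µM, 1% DMSO final; also added: OMFP substrate, 25 µM final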
# LMPTP block: blocks human LMPTP phosphatase | AID 651560 | inhibition, % at 20 µM | recombinant LMPTP-A, OMFP fluorogenic substrate, fluorescence intensity | hit rate 0.22% among 360,000;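 active = compounds that cut the enzyme signal by at least half of the control window in the single-dose screen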;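 note: plate controls were DMSO wells with enzyme plus substrate for no effect and substrate without enzyme for full effect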
#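 Test system – LMPTP-A phosphatase enzyme · Quantity – 0.625 nM LMPTP-A final · Reagent – OMFP substrate, 400 µM final · Dosing – one test concentration per compound, 20 µM, with 3% DMSO overall · Timing – 50 min enzyme reaction at room temperature, protected from light · Detection – fluorescence intensity · Controls – substrate-only low control, DMSO enzyme-plus-substrate high control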
# Scp1 inh: blocks human Scp-1 phosphatase activity. Q9GZU7. Recombinant Scp1, phosphopeptide, malachite green phosphate absorbance. inhibition, % at 20 µM. hit rate 0.88% among 340,000;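 active = inhibition above about 50% at 20 µM, limit read from the data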;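 note: plate controls were DMSO wells with enzyme for no effect and wells lacking enzyme for full effect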
#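 System: SCP-1 catalytic domain; Reagent: Phospho 17-mer peptide substrate; Doses: one concentration, 20 µM, with 1.0% DMSO; Incubation: 45 min room-temperature reaction, 5 min colour, 30 min stabiliser; Signal: Phosphate-binding colour reagent, absorbance read at 630 nm.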
# NadD block: inhibitors of Staphylococcus aureus NadD. hit rate 0.78% among 360,000. purified NadD enzyme, colorimetric absorbance read-out. inhibition, % at 20 µM. AID 602399; in the data active = inhibition above about 26%
# DNMT1 block: inhibitors of human DNMT1. inhibition (reported as % activation of signal), % at 10 µM. P26358. hit rate 0.83% among 360,000. DNMT1 molecular beacon, Hinp1I cleavage, fluorescence; in the data active = inhibition above about 50%
# DNMT1 inh conf: DNMT1 inhibition confirmation, single concentration; hit rate 8% among 2,300; DNMT1 molecular beacon HinP1I cleavage, fluorescence; shares compounds with DNMT1 block; inhibition, % at 10 µM;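 active = average inhibition of at least 30% in the single-concentration confirmation test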
# Beacon interf: beacon fluorescence artifact counter-screen; AID 602387; hit rate 1% among 2,300; DNMT1 molecular beacon spectral interference counterscreen, fluorescence 485/520; activation (fluorescence interference), % at 10 µM; shares compounds with DNMT1 block;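 active = activation of at least 30% at 10 µM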;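 note: DNMT1 catalytic domain with a HinP1I cleavage step and a FAM/dabcyl DNA beacon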
# Starred values were filed as active, the others as inactive; nt = not tested or not shown.
SMILES,SUMO1-SIM PPI,STEP block,LMPTP block,Scp1 inh,NadD block,DNMT1 block,DNMT1 inh conf,Beacon interf
O=C(Cn1nnc(-c2ccccc2F)n1)Nc1ccc2c(c1)OCCO2,6,1,0,-7,-8,1,nt,nt
CC(=O)Nc1ccccc1C(=O)N1CCN(Cc2ccccc2)CC1,-4,-1,2,-3,6,0,nt,nt
CN(C)CCCN(C(=O)c1ccc(S(=O)(=O)N2CCc3ccccc32)cc1)c1nc2ccc(F)cc2s1,-21,4,0,2,16,-1,nt,nt
CCN1C(=NCCc2ccccn2)N[C@@H](c2cccc(F)c2)C(C(=O)OC)=C1C,5,2,-2,0,2,3,nt,nt
Cc1ccc(C(=O)OCc2nc3ccsc3c(=O)[nH]2)o1,1,1,-2,11,-4,6,nt,nt
Cc1ccc(NCC(=O)N/N=C\c2cccc(O)c2)cc1,1,-4,0,-3,6,58*,0,4
CCn1c(SCC(=O)Nc2cc(F)ccc2C)nnc1-c1ccccc1O,-1,24,0,-11,-3,56*,1,1
CCn1c(SCC(=O)NC(=O)NCc2ccco2)nc2sc(C)c(C)c2c1=O,50*,4,30,44,12,78*,2,4
C=CCn1c(CSc2ccccc2[N+](=O)[O-])n[nH]c1=S,20,6,43,17,9,70*,0,-3
Cc1ccc(C(=O)OC(C)C(=O)NC2CCCCC2C)s1 (stereo unspecified),8,3,0,-2,-3,83*,2,3
CCCN(CC(=O)Nc1ccccc1OC)C(=O)Cc1ccccc1F,2,-1,-2,-6,3,-1,nt,nt
COc1cc(/C=N/NC(=O)c2nnn(-c3nonc3N)c2C)ccc1OCc1ccc(Cl)cc1,4,8,20,nt,16,58*,-1,-1
COc1ccc(C(=O)OCCc2ccc(O)cc2)cc1,0,-2,0,1,-4,-2,nt,nt
CN1C(=O)Cc2cc(S(=O)(=O)N3CCN(c4cccc(Cl)c4)CC3)ccc21,-5,0,2,-8,16,-8,nt,nt
Fc1ccc(CNc2ccc(N3CCN(Cc4ccccc4)CC3)cc2)cc1,-1,2,2,6,2,62*,1,4
Cc1ccc(CSc2nnc(SCC(=O)N/N=C/c3c[nH]c4ccccc34)s2)cc1,19,12,32,42,-8,62*,14,-2
O=C(CCN1C(=O)/C(=C/c2cccc(Br)c2)SC1=S)NNC(=O)c1cccnc1,-13,-1,11,1,2,71*,3,-1
O=C(CSc1nc2ccccc2c(=O)[nH]1)c1ccc(O)cc1O,6,-6,1,-1,-5,8,nt,nt
O=C(CNC(=O)Cc1ccccc1)NCC(=O)OCc1ccccc1,1,3,-1,1,-5,68*,0,3
O=C(O)c1cc(-c2cc3ccccc3o2)nn1-c1ccccc1,0,9,0,-3,7,6,nt,nt
CCCCCNC(=O)Cn1c(=O)c2c(ncn2CC(C)C)n(Cc2ccccc2)c1=O,9,0,-1,-5,-3,1,nt,nt
Cc1ccc(C)c(OCC(=O)N/N=C/c2c(C)nn(-c3ccccc3)c2Cl)c1C,1,4,-2,-10,1,53*,0,0
CN(C)C1CCCCC=CC(=O)NC1 (stereo unspecified),3,-2,-2,nt,-5,52*,7,7
